Results taken from ChEMBL document CHEMBL1150362, “Synthesis and in vitro evaluation of a library of modified endomorphin 1 peptides” (Bioorg Med Chem, 2008).
*1 amine or outer side, *2 acyl side, *3 side chain or, on linkers, in order; H or OH if unused. Where a SMILES comes first, the peptide text is derived from it. [ ]: non-standard residue; d: D form. The star is where a group is joined. ξ: configuration not given here. NH(β-D-Glc) = OC[C@H]1O[C@@H](N*)[C@H](O)[C@@H](O)[C@@H]1O; X1 = NC(=O)[C@H]1O[C@@H](N*)[C@H](O)[C@@H](O)[C@@H]1O; ξGly(nC16H33) = CCCCCCCCCCCCCCCCC(N)C(=O)O; Dmt = Cc1cc(O)cc(C)c1C[C@H](N)C(=O)O; ξGly(decyl) = CCCCCCCCCCC(N)C(=O)O; Suc = O=C(CCC(=O)[*:2])[*:1]; ξAoc(2) = CCCCCCC(N)C(=O)O

Key:
[1] = (§1) Metabolic stability assessed as half life in human Caco-2 cell homogenate; type: ADME, Colon; details: Caco-2 cell homogenate
[2] = target: T1, Mu-type opioid receptor (Homo sapiens, UniProt P35372); assay: Displacement of [3H]DAMGO from mu opioid receptor in human SHSY5Y cells; type: cell-based, SH-SY5Y
T1 sequence (P35372 whole entry): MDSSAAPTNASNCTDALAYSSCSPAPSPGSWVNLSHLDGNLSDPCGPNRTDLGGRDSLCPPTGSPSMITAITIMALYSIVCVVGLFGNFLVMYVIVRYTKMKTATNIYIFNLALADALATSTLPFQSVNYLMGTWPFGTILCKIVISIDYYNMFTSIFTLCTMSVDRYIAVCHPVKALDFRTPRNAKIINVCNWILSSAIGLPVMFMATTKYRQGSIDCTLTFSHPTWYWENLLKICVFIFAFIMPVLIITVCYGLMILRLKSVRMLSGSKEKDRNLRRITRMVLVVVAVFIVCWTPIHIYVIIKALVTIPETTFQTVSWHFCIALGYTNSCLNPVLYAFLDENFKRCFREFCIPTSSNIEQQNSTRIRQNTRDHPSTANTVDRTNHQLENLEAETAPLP
In short: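 Intact SH-SY5Y cells in 24-well plates were pre-incubated in binding buffer (50 mM Tris pH 7.4, 2% BSA). Incubated with 100 pM [3H]DAMGO plus unlabelled competitor (7 concentrations, 10 pM-1 μM) for 60 min at 37°C. Nonspecific binding defined with 1 μM DAMGO. Cells washed, dissolved in 1 M NaOH and counted by scintillation. Triplicates on at least three plates; Ki from one-site competition fits.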

[3] = species on record: Rattus norvegicus; assay: Selectivity for rat mu opioid receptor over rat delta opioid receptor
In short: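 Ratio Kiδ/Kiμ, with both Ki values from competitive displacement binding on prepared rat brain P2 synaptosome membranes. The μ site was labelled with [3H]DAMGO. Ki values are given as mean ± SE, n = 3-4.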

[4] = (§2) Apparent permeability from apical to basolateral side of the human Caco-2 membrane; type: ADME, cell-based
[5] = target: Delta-type opioid receptor (Rattus norvegicus, UniProt P33533); assay: Displacement of […] from delta opioid receptor in rat brain membrane; type: cell membranes
Sequence of Delta-type opioid receptor (P33533 whole entry): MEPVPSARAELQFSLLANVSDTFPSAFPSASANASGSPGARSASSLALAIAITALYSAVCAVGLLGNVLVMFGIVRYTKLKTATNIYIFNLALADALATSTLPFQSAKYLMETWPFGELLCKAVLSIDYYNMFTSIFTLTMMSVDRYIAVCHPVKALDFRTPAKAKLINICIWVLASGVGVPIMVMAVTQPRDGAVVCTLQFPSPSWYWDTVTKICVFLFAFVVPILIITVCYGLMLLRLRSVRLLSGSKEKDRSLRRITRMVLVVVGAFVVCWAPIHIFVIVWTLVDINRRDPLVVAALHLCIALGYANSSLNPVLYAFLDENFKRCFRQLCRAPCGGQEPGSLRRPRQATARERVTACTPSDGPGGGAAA

[6] = target: Mu-type opioid receptor (Rattus norvegicus, UniProt P33535); assay: Displacement of [3H]DAMGO from mu opioid receptor in rat brain membrane; type: cell membranes
Sequence of Mu-type opioid receptor (Rattus norvegicus, UniProt P33535) (P33535 whole entry): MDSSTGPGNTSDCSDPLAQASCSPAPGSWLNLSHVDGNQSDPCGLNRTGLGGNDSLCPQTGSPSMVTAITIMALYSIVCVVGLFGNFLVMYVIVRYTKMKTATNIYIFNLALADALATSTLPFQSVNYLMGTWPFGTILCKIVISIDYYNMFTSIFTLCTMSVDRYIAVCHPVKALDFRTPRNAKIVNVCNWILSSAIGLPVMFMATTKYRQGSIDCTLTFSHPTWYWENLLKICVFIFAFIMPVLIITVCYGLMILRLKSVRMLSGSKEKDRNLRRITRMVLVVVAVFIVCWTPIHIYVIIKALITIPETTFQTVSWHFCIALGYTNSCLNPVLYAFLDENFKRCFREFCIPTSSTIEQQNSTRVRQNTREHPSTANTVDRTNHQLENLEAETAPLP

[7] = target: T1, Mu-type opioid receptor; assay: Agonist activity at mu opioid receptor in human SHSY5Y cells assessed as inhibition of forskolin-stimulated cAMP production at 100 nM; type: functional, cell-based; parameters: scale not given: the % may be the effect or the level left; details: SH-SY5Y
In short: (§3)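 SH-SY5Y cells (endogenous mu and delta opioid receptors, passages 10-20) grown in 96-well plates to 80% confluence. Peptides applied in DMEM with 30 μM forskolin for 30 min at 37°C. Lysed cells read by cAMP enzyme immunoassay (TMB, 450 nm) against a 0-3.2 pmol standard curve, expressed relative to the maximal forskolin response. Three experiments in triplicate; IC50 from concentration-response curves.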

[8] = tested on: Caco-2; assay: as §1; type: ADME, Colon; details: Caco-2
[9] = tested on: Caco-2; assay: as §2; type: ADME, cell-based
[10] = target: T1, Mu-type opioid receptor; assay: Agonist activity at mu opioid receptor in human SHSY5Y cells assessed as inhibition of forskolin-stimulated cAMP production; type: functional, cell-based, SH-SY5Y; in short: as §3

Structure (SMILES)	half-life [1] [min]	Ki [2] [nM]	Papp A→B [4] [×10⁻⁶ cm/s]	Activity [7] [%]	further results
CCCCCC[C@@H](N)C(=O)N[C@@H](Cc1ccc(O)cc1)C(=O)N1CCC[C@H]1C(=O)N[C@@H](Cc1c[nH]c2ccccc12)C(=O)N[C@@H](Cc1ccccc1)C(N)=O	23.8	2.92	–	–	–
Cc1cc(O)cc(C)c1C[C@H](N)C(=O)N1CCC[C@H]1C(=O)N[C@@H](Cc1c[nH]c2ccccc12)C(=O)N[C@@H](Cc1ccccc1)C(N)=O (stereo in doubt; 13) [listing 1 of 2 here]	–	–	–	–	Ratio Ki [3]: 75
NC(=O)[C@H](Cc1ccccc1)NC(=O)[C@H](Cc1c[nH]c2ccccc12)NC(=O)[C@@H]1CCCN1C(=O)[C@@H](N)Cc1ccc(O)cc1 [ENDOMORPHIN-1]	–	–	0.447	–	–
CCCCCCCCCCC(N)C(=O)N[C@@H](Cc1ccc(O)cc1)C(=O)N1CCC[C@H]1C(=O)N[C@@H](Cc1c[nH]c2ccccc12)C(=O)N[C@@H](Cc1ccccc1)C(N)=O (stereo partly drawn) (H-[ξGly(decyl)]YPWF-NH2)	–	15.4	1.24	55.4	Ki [5]: 836 nM; Ki [6]: 14.8 nM; Ratio Ki [3]: 56
Cc1cc(O)cc(C)c1C[C@H](N)C(=O)N1CCC[C@H]1C(=O)N[C@@H](Cc1c[nH]c2ccccc12)C(=O)N[C@@H](Cc1ccccc1)C(N)=O (stereo in doubt)	–	–	–	–	t1/2 [8]: 5 min; Papp [9]: 0.196 ×10⁻⁷ cm/s
CCCCCCC(N)C(=O)N[C@@H](Cc1ccc(O)cc1)C(=O)N1CCC[C@H]1C(=O)N[C@@H](Cc1c[nH]c2ccccc12)C(=O)N[C@@H](Cc1ccccc1)C(=O)N[C@@H]1O[C@H](C(N)=O)[C@@H](O)[C@H](O)[C@H]1O (stereo partly drawn) (H-[ξAoc(2)]YPWF-X1)	75	148	1.62	36.2	–
CCCCCCCCCCCCCCCCC(N)C(=O)N[C@@H](Cc1ccc(O)cc1)C(=O)N1CCC[C@H]1C(=O)N[C@@H](Cc1c[nH]c2ccccc12)C(=O)N[C@@H](Cc1ccccc1)C(N)=O (stereo partly drawn) (H-[ξGly(nC16H33)]YPWF-NH2)	–	–	–	48.4	–
Cc1cc(O)cc(C)c1C[C@H](N)C(=O)N1CCC[C@H]1C(=O)N[C@@H](Cc1c[nH]c2ccccc12)C(=O)N[C@@H](Cc1ccccc1)C(N)=O (stereo in doubt; 13) [listing 2 of 2 here]	–	0.059	–	–	Ki [5]: 5 nM; t1/2 [8]: 13.5 min; Papp [9]: 5.04 ×10⁻⁷ cm/s; Ki [6]: 0.067 nM; IC50 [10]: 0.43 nM
CCCCCCC(NC(=O)[C@H](Cc1ccccc1)NC(=O)[C@H](Cc1c[nH]c2ccccc12)NC(=O)[C@@H]1CCCN1C(=O)[C@@H](N)Cc1ccc(O)cc1)C(N)=O (stereo partly drawn) (H-YPWF[ξAoc(2)]-NH2)	3.5	121	0.823	15.9	–
NC(=O)[C@H]1O[C@@H](NC(=O)[C@H](Cc2ccccc2)NC(=O)[C@H](Cc2c[nH]c3ccccc23)NC(=O)[C@@H]2CCCN2C(=O)[C@@H](N)Cc2ccc(O)cc2)[C@H](O)[C@@H](O)[C@@H]1O	4.3	151	–	31.5	–
CCCCCC[C@H](N)C(=O)N[C@@H](Cc1ccc(O)cc1)C(=O)N1CCC[C@H]1C(=O)N[C@@H](Cc1c[nH]c2ccccc12)C(=O)N[C@@H](Cc1ccccc1)C(N)=O	23.8	3.02	–	–	–
CCCCCCCCCCC(NC(=O)[C@H](Cc1ccccc1)NC(=O)[C@H](Cc1c[nH]c2ccccc12)NC(=O)[C@@H]1CCCN1C(=O)[C@@H](N)Cc1ccc(O)cc1)C(N)=O (stereo partly drawn) (H-YPWF[ξGly(decyl)]-NH2)	–	–	0.416	–	–
NC(=O)[C@H](Cc1ccccc1)NC(=O)[C@H](Cc1c[nH]c2ccccc12)NC(=O)[C@@H]1CCCN1C(=O)[C@H](Cc1ccc(O)cc1)NC(=O)CCC(=O)N[C@@H]1O[C@H](CO)[C@@H](O)[C@H](O)[C@H]1O	38	115	0.545	–	Ki [5]: 6320 nM; Ki [6]: 115 nM; Ratio Ki [3]: 55
CCCCCCC(N)C(=O)N[C@@H](Cc1ccc(O)cc1)C(=O)N1CCC[C@H]1C(=O)N[C@@H](Cc1c[nH]c2ccccc12)C(=O)N[C@@H](Cc1ccccc1)C(N)=O (stereo partly drawn)	23.2	2.15	3.54	65.4	Ki [5]: 1760 nM; Ki [6]: 2.86 nM; Ratio Ki [3]: 614; IC50 [10]: 26.3 nM
CCCCCCC(N)C(=O)N[C@@H](Cc1c(C)cc(O)cc1C)C(=O)N1CCC[C@H]1C(=O)N[C@@H](Cc1c[nH]c2ccccc12)C(=O)N[C@@H](Cc1ccccc1)C(N)=O (stereo partly drawn) (H-[ξAoc(2)][Dmt]PWF-NH2)	–	0.081	–	84.3	IC50 [10]: 0.32 nM
CCCCCCC(NC(=O)[C@H](Cc1ccccc1)NC(=O)[C@H](Cc1c[nH]c2ccccc12)NC(=O)[C@@H]1CCCN1C(=O)[C@H](Cc1ccc(O)cc1)NC(=O)CCC(=O)N[C@@H]1O[C@H](CO)[C@@H](O)[C@H](O)[C@H]1O)C(N)=O (stereo partly drawn) ({NH(β-D-Glc)-Suc}-YPWF[ξAoc(2)]-NH2)	33	266	1.14	–	–
